Results: ChEMBL document CHEMBL1148789, “Synthesis and biological activities of new checkpoint kinase 1 inhibitors structurally related to granulatimide” (J Med Chem, 2007)
pIC50: −log10 of the molar value. Calls of active or inactive are those of the source. No cut-off for these calls is given here.

System: L1210
Assay: Antiproliferative activity against mouse L1210 cells after four doubling times by microculture tetrazolium assay

Compound | pIC50
O=c1ccc(=O)c2c1c1[nH]c3ccc(O)cc3c1c1c(=O)[nH]c(=O)c21 | 5.08
O=C1NC(=O)c2c1c1c(O)ccc(O)c1c1[nH]c3ccc(O)cc3c21 | 5.85
O=C1CCc2c1c1c(c3c2[nH]c2ccccc23)C(=O)NC1=O | 4.23

Species: Homo sapiens
Assay: Residual activity of CaMKII at 1 uM

Compound | residual activity [%]
O=c1ccc(=O)c2c1c1[nH]c3ccc(O)cc3c1c1c(=O)[nH]c(=O)c21 | 40
Cc1ccc2[nH]c3c4c(O)ccc(O)c4c4c(c3c2c1)C(=O)NC4=O | 34

Species: Homo sapiens
Assay: Residual activity of CDK1/cyclin B at 1 uM

Compound | residual activity [%]
O=c1ccc(=O)c2c1c1[nH]c3ccc(O)cc3c1c1c(=O)[nH]c(=O)c21 | 85
Cc1ccc2[nH]c3c4c(O)ccc(O)c4c4c(c3c2c1)C(=O)NC4=O | 86

Molecular target: Glycogen synthase kinase-3 beta (Homo sapiens) (UniProt P49841)
Sequence (P49841 whole entry, looked up): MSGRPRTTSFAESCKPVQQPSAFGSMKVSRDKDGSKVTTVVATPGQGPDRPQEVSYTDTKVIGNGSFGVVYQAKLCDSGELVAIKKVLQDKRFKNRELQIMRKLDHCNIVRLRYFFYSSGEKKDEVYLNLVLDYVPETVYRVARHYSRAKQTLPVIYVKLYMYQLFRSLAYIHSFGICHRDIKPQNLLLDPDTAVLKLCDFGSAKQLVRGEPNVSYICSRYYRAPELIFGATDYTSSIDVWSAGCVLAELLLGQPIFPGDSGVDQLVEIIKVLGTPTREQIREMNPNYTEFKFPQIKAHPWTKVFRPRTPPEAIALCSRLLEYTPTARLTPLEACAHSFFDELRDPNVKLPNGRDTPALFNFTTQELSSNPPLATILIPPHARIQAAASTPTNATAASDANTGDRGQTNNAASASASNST
Assay: Inhibition of GSK3-beta at 1 uM; values are per cent of control

Compound | residual activity [%]
O=c1ccc(=O)c2c1c1[nH]c3ccc(O)cc3c1c1c(=O)[nH]c(=O)c21 | 19
Cc1ccc2[nH]c3c4c(O)ccc(O)c4c4c(c3c2c1)C(=O)NC4=O | 60

Molecular target: RAC-alpha serine/threonine-protein kinase (Homo sapiens) (UniProt P31749)
Assay: Inhibition of PKBalpha at 1 uM; values are per cent of control

Compound | residual activity [%]
O=c1ccc(=O)c2c1c1[nH]c3ccc(O)cc3c1c1c(=O)[nH]c(=O)c21 | 87
Cc1ccc2[nH]c3c4c(O)ccc(O)c4c4c(c3c2c1)C(=O)NC4=O | 87

Molecular target: MAP kinase-activated protein kinase 2 (Homo sapiens) (UniProt P49137)
Sequence (P49137 whole entry, looked up): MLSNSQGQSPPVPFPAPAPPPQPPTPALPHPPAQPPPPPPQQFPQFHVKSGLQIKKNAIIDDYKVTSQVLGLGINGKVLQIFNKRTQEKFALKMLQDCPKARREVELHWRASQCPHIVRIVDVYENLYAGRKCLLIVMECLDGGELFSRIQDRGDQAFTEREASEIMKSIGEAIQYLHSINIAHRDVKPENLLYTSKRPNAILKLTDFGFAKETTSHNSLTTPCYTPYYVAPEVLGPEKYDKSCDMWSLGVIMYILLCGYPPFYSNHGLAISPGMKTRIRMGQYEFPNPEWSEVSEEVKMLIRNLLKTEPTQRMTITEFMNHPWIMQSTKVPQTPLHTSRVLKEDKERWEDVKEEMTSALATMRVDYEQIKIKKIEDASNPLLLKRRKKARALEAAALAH
Assay: Residual activity of MAPKAPK2 at 1 uM

Compound | residual activity [%]
O=c1ccc(=O)c2c1c1[nH]c3ccc(O)cc3c1c1c(=O)[nH]c(=O)c21 | 73
Cc1ccc2[nH]c3c4c(O)ccc(O)c4c4c(c3c2c1)C(=O)NC4=O | 57

Species: Homo sapiens
Assay: Residual activity of CDK7/cyclin H at 1 uM

Compound | residual activity [%]
O=c1ccc(=O)c2c1c1[nH]c3ccc(O)cc3c1c1c(=O)[nH]c(=O)c21 | 87
Cc1ccc2[nH]c3c4c(O)ccc(O)c4c4c(c3c2c1)C(=O)NC4=O | 90

Species: Homo sapiens
Assay: Inhibition of CDK2/cyclin A at 1 uM; values are per cent of control

Compound | residual activity [%]
O=c1ccc(=O)c2c1c1[nH]c3ccc(O)cc3c1c1c(=O)[nH]c(=O)c21 | 62
Cc1ccc2[nH]c3c4c(O)ccc(O)c4c4c(c3c2c1)C(=O)NC4=O | 69

Molecular target: Casein kinase I isoform delta (Homo sapiens) (UniProt P48730)
Sequence (P48730 whole entry, looked up, canonical isoform): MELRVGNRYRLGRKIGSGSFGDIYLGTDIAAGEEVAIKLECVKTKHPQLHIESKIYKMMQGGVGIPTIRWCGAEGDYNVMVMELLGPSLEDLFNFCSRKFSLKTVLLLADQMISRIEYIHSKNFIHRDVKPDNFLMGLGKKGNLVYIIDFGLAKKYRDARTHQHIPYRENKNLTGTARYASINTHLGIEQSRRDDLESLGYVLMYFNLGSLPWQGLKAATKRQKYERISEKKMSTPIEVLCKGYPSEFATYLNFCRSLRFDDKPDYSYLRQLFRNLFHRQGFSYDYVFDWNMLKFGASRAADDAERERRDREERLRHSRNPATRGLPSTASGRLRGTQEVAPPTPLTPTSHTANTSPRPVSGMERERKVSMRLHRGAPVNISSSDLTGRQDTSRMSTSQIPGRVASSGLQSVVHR
Assay: Inhibition of CK1delta at 1 uM; values are per cent of control

Compound | residual activity [%]
O=c1ccc(=O)c2c1c1[nH]c3ccc(O)cc3c1c1c(=O)[nH]c(=O)c21 | 16
Cc1ccc2[nH]c3c4c(O)ccc(O)c4c4c(c3c2c1)C(=O)NC4=O | 100

Molecular target: T1, Proto-oncogene tyrosine-protein kinase Src (Homo sapiens, UniProt P12931)
T1 sequence (P12931 2-536 limits assumed): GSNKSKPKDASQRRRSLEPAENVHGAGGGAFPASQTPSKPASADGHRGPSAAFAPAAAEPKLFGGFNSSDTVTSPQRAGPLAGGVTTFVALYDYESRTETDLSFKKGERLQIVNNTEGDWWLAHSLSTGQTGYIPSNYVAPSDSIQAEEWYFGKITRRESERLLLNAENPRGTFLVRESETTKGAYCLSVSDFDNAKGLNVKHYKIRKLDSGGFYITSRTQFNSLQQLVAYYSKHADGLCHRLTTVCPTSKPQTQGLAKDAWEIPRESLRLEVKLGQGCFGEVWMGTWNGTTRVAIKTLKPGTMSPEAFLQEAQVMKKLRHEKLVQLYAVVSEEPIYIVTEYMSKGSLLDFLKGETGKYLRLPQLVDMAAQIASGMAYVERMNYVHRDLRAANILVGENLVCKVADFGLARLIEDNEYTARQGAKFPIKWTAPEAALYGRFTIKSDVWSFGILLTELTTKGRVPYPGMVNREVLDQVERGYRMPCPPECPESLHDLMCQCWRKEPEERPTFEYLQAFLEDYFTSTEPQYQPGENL
Assay: Inhibition of Src at 10 uM
How it was run: (§1)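 Started by adding cosubstrate (40 µM ATP stock with [33P]γ-ATP); 20 min at 30 °C. Stopped with 0.85% orthophosphoric acid, filtered on phosphocellulose, washed, then scintillation counted. Percent inhibition at 10 µM; IC50 reported.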

Compound | inhibition [%] | Activity
O=C1NC(=O)c2c1c1c(c3[nH]c4ccccc4c23)C(=O)CCC1 | 8.5 | –
O=c1ccc(=O)c2c1c1[nH]c3ccc(O)cc3c1c1c(=O)[nH]c(=O)c21 | 63 | –
O=C1NC(=O)c2c1c1c(O)cccc1c1[nH]c3ccccc3c21 | 35 | –
O=C1NC(=O)c2c1c1c(O)ccc(O)c1c1[nH]c3ccc(O)cc3c21 | 83.5 | –
O=C1CCc2c1c1c(c3c2[nH]c2ccccc23)C(=O)NC1=O | – | inactive
O=C1NC(=O)c2c1c1c(O)ccc(O)c1c1[nH]c3ccccc3c21 | 2.5 | –

System: HCT-116
Assay: Antiproliferative activity against human HCT116 cells […] by microculture tetrazolium assay
Assay type: functional, cell-based
How it was run: (§2)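 Human HCT116, human HT29 and murine L1210 tumour cells grown in RPMI 1640 with 10% fetal calf serum, 2 mM L-glutamine, penicillin/streptomycin and 10 mM HEPES pH 7.4. Compounds were taken from 10^-2 M DMSO stocks, diluted 1/100 in RPMI, and cells were exposed continuously to graded concentrations for four doubling times. MTT was added for 4 h at 37 °C and the formazan dissolved in DMSO. IC50 is the concentration lowering optical density 50% versus untreated cells.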

Compound | pIC50
O=C1NC(=O)c2c1c1c(c3[nH]c4ccccc4c23)C(=O)CCC1 | 5.96
O=c1ccc(=O)c2c1c1[nH]c3ccc(O)cc3c1c1c(=O)[nH]c(=O)c21 | 4.81
O=C1NC(=O)c2c1c1c(O)cccc1c1[nH]c3ccccc3c21 | 4.76
O=C1NC(=O)c2c1c1c(O)ccc(O)c1c1[nH]c3ccc(O)cc3c21 | 5.57
O=C1CCc2c1c1c(c3c2[nH]c2ccccc23)C(=O)NC1=O | 5.01
Cc1ccc2[nH]c3c4c(O)ccc(O)c4c4c(c3c2c1)C(=O)NC4=O | 5.80

Molecular target: Casein kinase II subunit alpha (Homo sapiens) (UniProt P68400)
Sequence (P68400 whole entry, looked up): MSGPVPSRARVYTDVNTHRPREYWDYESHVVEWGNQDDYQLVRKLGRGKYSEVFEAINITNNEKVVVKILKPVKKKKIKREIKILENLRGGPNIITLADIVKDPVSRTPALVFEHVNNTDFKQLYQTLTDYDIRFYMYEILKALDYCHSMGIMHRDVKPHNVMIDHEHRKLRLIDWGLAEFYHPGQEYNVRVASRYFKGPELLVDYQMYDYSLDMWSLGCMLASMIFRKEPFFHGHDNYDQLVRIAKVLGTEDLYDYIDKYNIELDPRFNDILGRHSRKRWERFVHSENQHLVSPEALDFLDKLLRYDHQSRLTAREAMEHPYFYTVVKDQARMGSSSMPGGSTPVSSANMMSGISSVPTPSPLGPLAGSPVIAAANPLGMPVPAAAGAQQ
Assay: Residual activity of CK2 at 1 uM

Compound | residual activity [%]
O=c1ccc(=O)c2c1c1[nH]c3ccc(O)cc3c1c1c(=O)[nH]c(=O)c21 | 92
Cc1ccc2[nH]c3c4c(O)ccc(O)c4c4c(c3c2c1)C(=O)NC4=O | 108

Molecular target: T2, Serine/threonine-protein kinase Chk1 (Homo sapiens) (UniProt O14757)
T2 sequence (whole entry): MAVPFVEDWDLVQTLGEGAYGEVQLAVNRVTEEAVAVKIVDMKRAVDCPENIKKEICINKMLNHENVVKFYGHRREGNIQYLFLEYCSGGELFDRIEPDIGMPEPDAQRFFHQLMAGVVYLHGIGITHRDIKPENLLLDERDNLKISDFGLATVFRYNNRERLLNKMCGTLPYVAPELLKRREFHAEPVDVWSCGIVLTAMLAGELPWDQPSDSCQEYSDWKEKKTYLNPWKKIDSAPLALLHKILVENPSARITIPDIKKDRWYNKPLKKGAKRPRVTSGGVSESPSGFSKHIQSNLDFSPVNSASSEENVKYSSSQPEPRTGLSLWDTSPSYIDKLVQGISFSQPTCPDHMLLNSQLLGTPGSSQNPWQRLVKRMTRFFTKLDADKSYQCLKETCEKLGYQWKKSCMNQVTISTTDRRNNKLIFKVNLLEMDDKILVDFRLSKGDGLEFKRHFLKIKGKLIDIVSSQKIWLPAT
Assay: Inhibition of human Chk1 expressed in Sf9 cells at 10 uM
How it was run: (§3)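 Full-length human Chk1 with an N-terminal GST tag, purified from baculovirus-infected Sf9 cells or purchased. Stopped with orthophosphoric acid and captured on phosphocellulose filters for scintillation counting. Percent inhibition at 10 µM; IC50 from 12 concentrations over 6 logs, duplicate points averaged.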

Compound | inhibition [%]
O=C1NC(=O)c2c1c1c(c3[nH]c4ccccc4c23)C(=O)CCC1 | 15.3
O=c1ccc(=O)c2c1c1[nH]c3ccc(O)cc3c1c1c(=O)[nH]c(=O)c21 | 95
O=C1NC(=O)c2c1c1c(O)cccc1c1[nH]c3ccccc3c21 | 93
O=C1NC(=O)c2c1c1c(O)ccc(O)c1c1[nH]c3ccc(O)cc3c21 | 94
O=C1CCc2c1c1c(c3c2[nH]c2ccccc23)C(=O)NC1=O | 72
O=C1NC(=O)c2c1c1c(O)ccc(O)c1c1[nH]c3ccccc3c21 | 96
Cc1ccc2[nH]c3c4c(O)ccc(O)c4c4c(c3c2c1)C(=O)NC4=O | 99

Molecular target: RAF proto-oncogene serine/threonine-protein kinase (Homo sapiens) (UniProt P04049)
Sequence (P04049 whole entry): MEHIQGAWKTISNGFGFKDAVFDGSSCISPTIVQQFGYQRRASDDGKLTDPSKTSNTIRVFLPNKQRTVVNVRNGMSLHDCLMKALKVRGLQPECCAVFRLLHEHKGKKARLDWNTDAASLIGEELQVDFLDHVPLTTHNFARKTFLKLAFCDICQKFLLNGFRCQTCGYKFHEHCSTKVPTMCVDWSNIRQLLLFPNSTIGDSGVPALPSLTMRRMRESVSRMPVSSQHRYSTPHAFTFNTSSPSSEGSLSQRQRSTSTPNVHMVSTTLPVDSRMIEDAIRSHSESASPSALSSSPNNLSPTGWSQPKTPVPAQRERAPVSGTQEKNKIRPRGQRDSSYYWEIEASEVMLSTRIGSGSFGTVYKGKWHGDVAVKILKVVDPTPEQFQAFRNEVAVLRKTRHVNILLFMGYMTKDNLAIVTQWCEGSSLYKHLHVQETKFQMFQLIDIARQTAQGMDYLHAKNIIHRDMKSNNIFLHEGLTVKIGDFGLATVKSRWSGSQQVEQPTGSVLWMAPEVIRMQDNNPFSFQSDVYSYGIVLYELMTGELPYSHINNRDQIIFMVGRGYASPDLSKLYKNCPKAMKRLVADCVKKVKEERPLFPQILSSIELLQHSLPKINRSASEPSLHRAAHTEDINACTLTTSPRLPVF
Assay: Residual activity of cRAF at 1 uM

Compound | residual activity [%]
O=c1ccc(=O)c2c1c1[nH]c3ccc(O)cc3c1c1c(=O)[nH]c(=O)c21 | 102
Cc1ccc2[nH]c3c4c(O)ccc(O)c4c4c(c3c2c1)C(=O)NC4=O | 93

Molecular target: Mitogen-activated protein kinase 1 (Homo sapiens) (UniProt P28482)
Sequence (P28482 whole entry): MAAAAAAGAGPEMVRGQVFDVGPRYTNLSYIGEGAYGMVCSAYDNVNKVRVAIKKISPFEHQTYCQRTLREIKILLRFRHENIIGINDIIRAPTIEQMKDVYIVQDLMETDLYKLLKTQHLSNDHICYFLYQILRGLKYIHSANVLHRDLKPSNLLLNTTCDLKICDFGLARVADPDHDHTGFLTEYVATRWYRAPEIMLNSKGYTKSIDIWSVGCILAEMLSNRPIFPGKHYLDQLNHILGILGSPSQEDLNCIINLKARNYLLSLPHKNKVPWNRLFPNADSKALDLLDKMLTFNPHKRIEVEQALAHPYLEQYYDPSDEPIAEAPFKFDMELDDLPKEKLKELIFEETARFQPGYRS
Assay: Inhibition of MAPK1 at 1 uM; values are per cent of control

Compound | residual activity [%]
O=c1ccc(=O)c2c1c1[nH]c3ccc(O)cc3c1c1c(=O)[nH]c(=O)c21 | 77
Cc1ccc2[nH]c3c4c(O)ccc(O)c4c4c(c3c2c1)C(=O)NC4=O | 95

Molecular target: Dual specificity mitogen-activated protein kinase kinase 1 (Homo sapiens) (UniProt Q02750)
Sequence (Q02750 whole entry): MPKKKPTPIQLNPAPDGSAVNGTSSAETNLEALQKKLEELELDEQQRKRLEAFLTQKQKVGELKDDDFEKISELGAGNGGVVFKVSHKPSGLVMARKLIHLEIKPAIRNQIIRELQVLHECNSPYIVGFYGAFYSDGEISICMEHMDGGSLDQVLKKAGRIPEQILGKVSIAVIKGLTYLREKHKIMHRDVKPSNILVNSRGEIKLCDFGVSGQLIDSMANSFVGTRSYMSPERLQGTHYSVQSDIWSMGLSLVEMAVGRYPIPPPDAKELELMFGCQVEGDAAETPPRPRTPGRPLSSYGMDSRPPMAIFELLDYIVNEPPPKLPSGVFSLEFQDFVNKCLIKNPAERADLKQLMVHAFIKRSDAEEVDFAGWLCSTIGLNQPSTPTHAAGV
Assay: Residual activity of MEK1 at 1 uM

Compound | residual activity [%]
O=c1ccc(=O)c2c1c1[nH]c3ccc(O)cc3c1c1c(=O)[nH]c(=O)c21 | 98
Cc1ccc2[nH]c3c4c(O)ccc(O)c4c4c(c3c2c1)C(=O)NC4=O | 96

Molecular target: Glycogen synthase kinase-3 alpha (Homo sapiens) (UniProt P49840)
Assay: Inhibition of GSK3-alpha at 1 uM; values are per cent of control

Compound | residual activity [%]
O=c1ccc(=O)c2c1c1[nH]c3ccc(O)cc3c1c1c(=O)[nH]c(=O)c21 | 3
Cc1ccc2[nH]c3c4c(O)ccc(O)c4c4c(c3c2c1)C(=O)NC4=O | 32

Molecular target: T3, Serine/threonine-protein kinase Chk1 (Homo sapiens, UniProt O14757)
T3 sequence (O14757 whole entry): T2 sequence (whole entry)
Assay: Inhibition of human Chk1 expressed in Sf9 cells
How it was run: as §3

Compound | pIC50
O=c1ccc(=O)c2c1c1[nH]c3ccc(O)cc3c1c1c(=O)[nH]c(=O)c21 | 7.57
O=C1NC(=O)c2c1c1c(O)cccc1c1[nH]c3ccccc3c21 | 6.04
O=C1NC(=O)c2c1c1c(O)ccc(O)c1c1[nH]c3ccc(O)cc3c21 | 7.64
O=C1CCc2c1c1c(c3c2[nH]c2ccccc23)C(=O)NC1=O | 7.37
O=C1NC(=O)c2c1c1c(O)ccc(O)c1c1[nH]c3ccccc3c21 | 6.51
Cc1ccc2[nH]c3c4c(O)ccc(O)c4c4c(c3c2c1)C(=O)NC4=O | 6.79

Species: Homo sapiens
Assay: Residual activity of PKA at 1 uM

Compound | residual activity [%]
O=c1ccc(=O)c2c1c1[nH]c3ccc(O)cc3c1c1c(=O)[nH]c(=O)c21 | 103
Cc1ccc2[nH]c3c4c(O)ccc(O)c4c4c(c3c2c1)C(=O)NC4=O | 117

Molecular target: T2, Serine/threonine-protein kinase Chk1 (Homo sapiens)
Assay: Residual activity of Chk1 at 1 uM

Compound | residual activity [%]
O=c1ccc(=O)c2c1c1[nH]c3ccc(O)cc3c1c1c(=O)[nH]c(=O)c21 | 22
Cc1ccc2[nH]c3c4c(O)ccc(O)c4c4c(c3c2c1)C(=O)NC4=O | 12

Molecular target: CDK9/cyclin T1 (Homo sapiens) (UniProt O60563+P50750)
Assay: Inhibition of CDK9/cyclin T1 at 1 uM; values are per cent of control

Compound | residual activity [%]
O=c1ccc(=O)c2c1c1[nH]c3ccc(O)cc3c1c1c(=O)[nH]c(=O)c21 | 61
Cc1ccc2[nH]c3c4c(O)ccc(O)c4c4c(c3c2c1)C(=O)NC4=O | 117

System: HT-29
Assay: Antiproliferative activity against human HT29 cells […] by microculture tetrazolium assay
Assay type: functional, cell-based
How it was run: as §2

Compound | pIC50
O=C1NC(=O)c2c1c1c(c3[nH]c4ccccc4c23)C(=O)CCC1 | 4.81
O=c1ccc(=O)c2c1c1[nH]c3ccc(O)cc3c1c1c(=O)[nH]c(=O)c21 | 4.30
O=C1NC(=O)c2c1c1c(O)cccc1c1[nH]c3ccccc3c21 | 4.33
O=C1NC(=O)c2c1c1c(O)ccc(O)c1c1[nH]c3ccc(O)cc3c21 | 4.58
O=C1CCc2c1c1c(c3c2[nH]c2ccccc23)C(=O)NC1=O | 4.79
Cc1ccc2[nH]c3c4c(O)ccc(O)c4c4c(c3c2c1)C(=O)NC4=O | 5.42

Molecular target: T1, Proto-oncogene tyrosine-protein kinase Src
Assay: Inhibition of Src
How it was run: as §1

Compound | pIC50
O=C1NC(=O)c2c1c1c(O)ccc(O)c1c1[nH]c3ccc(O)cc3c21 | 5.27

Molecular target: Protein kinase C alpha type (Homo sapiens) (UniProt P17252)
Assay: Inhibition of PKCalpha at 1 uM; values are per cent of control

Compound | residual activity [%]
O=c1ccc(=O)c2c1c1[nH]c3ccc(O)cc3c1c1c(=O)[nH]c(=O)c21 | 66
Cc1ccc2[nH]c3c4c(O)ccc(O)c4c4c(c3c2c1)C(=O)NC4=O | 102

Molecular target: Ribosomal protein S6 kinase beta-1 (Homo sapiens) (UniProt P23443)
Sequence (P23443 whole entry, looked up): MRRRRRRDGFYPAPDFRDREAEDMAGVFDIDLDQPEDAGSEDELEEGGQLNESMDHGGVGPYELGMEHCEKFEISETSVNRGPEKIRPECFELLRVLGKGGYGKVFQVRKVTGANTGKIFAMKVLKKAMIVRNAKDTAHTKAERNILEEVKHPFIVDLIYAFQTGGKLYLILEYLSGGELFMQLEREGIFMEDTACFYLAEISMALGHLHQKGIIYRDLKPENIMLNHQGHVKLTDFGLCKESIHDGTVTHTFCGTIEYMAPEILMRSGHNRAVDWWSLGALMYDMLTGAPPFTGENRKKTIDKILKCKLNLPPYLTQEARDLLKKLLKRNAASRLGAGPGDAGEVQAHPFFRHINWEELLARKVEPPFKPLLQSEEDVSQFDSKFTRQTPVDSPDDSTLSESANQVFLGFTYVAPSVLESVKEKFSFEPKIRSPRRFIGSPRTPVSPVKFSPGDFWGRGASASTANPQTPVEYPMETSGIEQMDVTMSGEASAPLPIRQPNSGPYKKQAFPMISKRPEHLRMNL
Assay: Residual activity of p70S6K at 1 uM

Compound | residual activity [%]
O=c1ccc(=O)c2c1c1[nH]c3ccc(O)cc3c1c1c(=O)[nH]c(=O)c21 | 27
Cc1ccc2[nH]c3c4c(O)ccc(O)c4c4c(c3c2c1)C(=O)NC4=O | 42

Molecular target: Cyclin-dependent kinase 5/CDK5 activator 1 (Homo sapiens) (UniProt Q00535+Q15078)
Assay: Residual activity of CDK5/p25 at 1 uM

Compound | residual activity [%]
O=c1ccc(=O)c2c1c1[nH]c3ccc(O)cc3c1c1c(=O)[nH]c(=O)c21 | 33
Cc1ccc2[nH]c3c4c(O)ccc(O)c4c4c(c3c2c1)C(=O)NC4=O | 28
